The values that follow come from ChEMBL document CHEMBL1140209, “Synthesis and pharmacological characterization of novel druglike corticotropin-releasing factor 1 antagonists” (J Med Chem, 2008).

Structures are written as SMILES. pIC50: −log10 of the molar value. Activity calls are given as the source filed them. No cut-off for these calls is given here.

Series [1] has as its target T1, Corticotropin-releasing factor receptor 1 (Homo sapiens, UniProt P34998).
T1 sequence (P34998 whole entry): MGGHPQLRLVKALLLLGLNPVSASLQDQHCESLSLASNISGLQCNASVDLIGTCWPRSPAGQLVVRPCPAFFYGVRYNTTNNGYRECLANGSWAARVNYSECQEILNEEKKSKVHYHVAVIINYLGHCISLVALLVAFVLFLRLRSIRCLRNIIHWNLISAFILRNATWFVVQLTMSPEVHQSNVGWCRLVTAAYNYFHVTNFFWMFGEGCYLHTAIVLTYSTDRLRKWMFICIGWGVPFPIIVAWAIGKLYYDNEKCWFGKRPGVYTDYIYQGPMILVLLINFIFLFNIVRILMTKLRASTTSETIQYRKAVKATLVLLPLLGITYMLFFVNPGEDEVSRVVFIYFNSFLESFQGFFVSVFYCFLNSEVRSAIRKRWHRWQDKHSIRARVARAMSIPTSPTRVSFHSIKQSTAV
Kind of series: Displacement of [125I]sauvagine from human recombinant CRF1 receptor expressed in CHO cells. The class given is cell-based. Background: In a radioligand displacement assay an active substance lowers the binding of a labelled ligand.

Series [2] in a line: Half life in rat at 1 mg/kg, iv or 10 mg/kg, po. Particulars: in vivo. The class given is ADME, organism-based.
Series [3] relates to Meriones unguiculatus. Kind of series: Anxiolytic activity in Mongolian gerbils forepaw treading model assessed as reduction of time spent in CRF-induced piano playing behavior at 30 mg/kg, po administered 180 mins before CRF challenge. It counts as functional, organism-based. More on the design: dose 30 mg/kg.
Series [4] can be described thus: Oral bioavailability in marmoset at 10 mg/kg. Conditions: in vivo. The class given is ADME, organism-based, Callithrix jacchus.
Series [5] concerns Callithrix jacchus. In words: Toxic sedative effect in po dosed marmoset assessed as effect on number of physiological jumps. The class given is toxicity, organism-based. Particulars: in vivo.
Series [6] can be described thus: Half life in marmoset at 1 mg/kg, iv or 10 mg/kg, po. It counts as ADME, organism-based, Callithrix jacchus. Conditions: in vivo.
A short description of series [7]: Volume of distribution at steady state in rat at 1 mg/kg, iv or 10 mg/kg, po. Conditions: in vivo, read-out: Vdss. It counts as ADME, organism-based.
Series [8] can be described thus: Plasma clearance in rat at 1 mg/kg, iv or 10 mg/kg, po. It counts as ADME, organism-based.
Series [9] can be described thus: Oral bioavailability in rat at 10 mg/kg. Conditions: in vivo. The class given is ADME, organism-based.
Series [10] deals with T2, Corticotropin-releasing factor receptor 2 (Homo sapiens) (UniProt Q13324).
T2 sequence (whole entry): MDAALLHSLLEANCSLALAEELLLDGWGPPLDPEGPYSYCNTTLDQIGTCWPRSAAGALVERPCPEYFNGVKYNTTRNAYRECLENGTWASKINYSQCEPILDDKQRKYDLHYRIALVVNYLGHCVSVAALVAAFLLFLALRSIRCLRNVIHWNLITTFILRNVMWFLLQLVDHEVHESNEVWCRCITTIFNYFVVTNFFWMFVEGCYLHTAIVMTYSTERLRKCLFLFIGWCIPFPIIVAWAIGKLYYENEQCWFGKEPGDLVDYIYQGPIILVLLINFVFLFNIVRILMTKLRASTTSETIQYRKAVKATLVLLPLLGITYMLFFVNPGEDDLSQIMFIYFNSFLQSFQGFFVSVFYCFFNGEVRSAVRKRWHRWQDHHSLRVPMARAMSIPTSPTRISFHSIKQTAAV
In words: Antagonist activity at human CRF2 receptor expressed in CHO cells assessed as effect on sauvagine-induced cAMP production. It counts as functional, cell-based. The essentials: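 CHO cells expressing human CRF2 receptor; cAMP was stimulated with 0.5 nM sauvagine, and the antagonist was tested at concentrations up to 10 µM.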
(In general: Cyclic AMP is a second messenger, typically raised through Gs and lowered through Gi signalling.)

The nature of series [11]: Ratio of drug level in brain to plasma in gerbil at 10 mg/kg, po after 1 hr. It counts as ADME, organism-based. Particulars: gerbillinae, brain and plasma. The arrangement: dose 10 mg/kg, route oral.
Series [12] has as its system Rattus norvegicus. Kind of series: Anxiolytic activity in ip dosed ultrasonic vocalization rat model assessed as reduction of vocalization duration administered 30 mins before ultrasonic vocalizations. The class given is functional, organism-based.
The nature of series [13]: Plasma clearance in marmoset at 1 mg/kg, iv or 10 mg/kg, po. It counts as ADME, organism-based, Callithrix jacchus.
Series [14] can be described thus: Volume of distribution at steady state in marmoset at 1 mg/kg, iv or 10 mg/kg, po. It counts as ADME, organism-based, Callithrix jacchus. Conditions: in vivo, read-out: Vdss.
For series [15], the system named is Meriones unguiculatus. In words: Anxiolytic activity in Mongolian gerbils forepaw treading model assessed as reduction of time spent in CRF-induced piano playing behavior at 30 mg/kg, po administered 60 mins before CRF challenge. The class given is functional, organism-based. More on the design: dose 30 mg/kg.
Series [16] relates to Callithrix jacchus. Kind of series: Anxiolytic activity in po dosed marmoset assessed as reduction of number of postures by marmoset human threat test. The class given is functional, organism-based.
Series [17] deals with T1, Corticotropin-releasing factor receptor 1. In words: Antagonist activity at human CRF1 receptor expressed in CHO cells assessed as effect on sauvagine-induced cAMP production. It counts as functional, cell-based. Particulars: read-out: pA2 (converted). In short, it runs like this:
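CHO cells transfected with human CRF1 receptor; sauvagine concentration-response curves for cAMP were run with increasing antagonist concentrations and analysed by Schild plot (n = 6). Potency was taken as pA2, the concentration that doubles the sauvagine ED50. Antagonist alone, up to 10 µM, was also tested on cAMP without sauvagine.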

For series [18], the system named is Meriones unguiculatus. In words: Anxiolytic activity in po dosed Mongolian gerbils forepaw treading model assessed as reduction of time spent in CRF-induced piano playing behavior administered 1 hr before CRF challenge. It counts as functional, organism-based.
Series [19] has as its system Meriones unguiculatus. Kind of series: Anxiolytic activity in Mongolian gerbils forepaw treading model assessed as reduction of time spent in CRF-induced piano playing behavior at 30 mg/kg, po administered 360 mins before CRF challenge. More on the design: dose 30 mg/kg. It counts as functional, organism-based.
The nature of series [20]: Ratio of drug level in brain to plasma in rat at 1 mg/kg, iv after 1 hr. It counts as ADME, organism-based. The arrangement: dose 1 mg/kg, route intravenous. Particulars: brain and plasma.

As for `COc1ccc(N2CCc3c(-n4ccc(N5CCNC5=O)n4)cc(C)nc32)c(C(F)F)c1`, in series [1], the pIC50 is 7.25.

In the case of `CCc1cc(C#N)ccc1N1CCc2c(-n3ccc(N4CCNC4=O)n3)cc(C)nc21`, the pIC50 in series [1] is 7.30.

In the case of `COc1ccc(N2CCc3c(-n4ccc(N5CCOC5=O)n4)cc(C)nc32)c(C)c1`, the pIC50 in series [1] is 5.71.

`COc1ccc(N2CCc3c(-n4ccc(N5CCCC5=O)n4)cc(C)nc32)c(C)c1`: the pIC50 in series [1] was 6.91.

Consider `Cc1cc(-n2ccc(N3CCNC3=O)n2)c2c(n1)N(c1ccc(C#N)cc1C)CC2`, for which the pIC50 in series [1] is 7.17.

For the compound `COc1ccc(N2CCc3c(-n4ccc(N5CCNC5=O)n4)cc(C)nc32)c(C)c1` [EMICERFONT], the half-life in series [2] is 1.6 h; in series [6], 3.7 h. Besides, the outcome in series [3], in series [15] and in series [19] was Active. The bioavailability in [4] was 65%; in series [9], 66%. In addition, the Activity entry in series [5] was “Non-toxic”; in series [12], “Dose-dependent effect”; in series [16], “Dose-dependent effect”; in series [18], “Dose-dependent effect”. Also, the figures for the Vd in series [7] and in [14] were 2.4 L/kg and 4.7 L/kg, respectively. In addition, the pIC50 in [1] was 7.18. In addition, the clearance in [8] is 19 mL/min/kg; in series [13], 16 mL/min/kg. Moreover, the outcome in series [10] was inactive. In addition, the Kp at 1 h in series [11] was 4.7; in series [20] it was 3.7. Moreover, the Kb in series [17] is 72.4 nM.

For the compound `Cc1cc(-n2ccc(N3CCNC3=O)n2)c2c(n1)N(c1ccc(OC(F)(F)F)cc1C)CC2`, the pIC50 in [1] was 7.17.

With `COc1ccc(N2CCc3c(-n4ccc(N5CCCNC5=O)n4)cc(C)nc32)c(C)c1`, the pIC50 in series [1] was 6.84.

Regarding `COc1ccc(N2CCc3c(-n4ccc(N5CCNS5(=O)=O)n4)cc(C)nc32)c(C)c1`, in series [1], the pIC50 is 6.51.

`COc1cc(-n2cccn2)ccc1N1CCc2c(-n3ccc(-n4cc[nH]c4=O)n3)cc(C)nc21`: the pIC50 in series [1] was 6.44.

Consider `COc1ccc(N2CCc3c(-n4ccc(N5CCN(C)C5=O)n4)cc(C)nc32)c(C)c1`, for which the pIC50 in [1] is 6.10.

On to `Cc1cc(-n2ccc(N3CCNC3=O)n2)c2c(n1)N(c1ccc(OC(C)C)cc1C)CC2`, for which, in series [1], the pIC50 is 5.91.

Consider `Cc1cc(-n2ccc(N3CCNC3=O)n2)c2c(n1)N(c1ccc(C#N)cc1OC(F)(F)F)CC2`, for which, in [1], the pIC50 was 6.92.

Consider `Cc1cc(-n2ccc(-n3cc[nH]c3=O)n2)c2c(n1)N(c1ccc(C(F)(F)F)cc1C(F)(F)F)CC2`, for which, in [1], the pIC50 was 7.05.

As to `Cc1cc(-n2ccc(N3CCNC3=O)n2)c2c(n1)N(c1ccc(-n3cccn3)cc1C)CC2`, in series [1], the pIC50 was 6.43.

Consider `Cc1cc(-n2ccc(N3CCNC3=O)n2)c2c(n1)N(c1ccc(C#N)cc1C(F)(F)F)CC2`, for which the pIC50 in series [1] is 7.49.

`CCOc1ccc(N2CCc3c(-n4ccc(N5CCNC5=O)n4)cc(C)nc32)c(C)c1`: the pIC50 in series [1] is 6.50.

For `COc1ccc(N2CCc3c(-n4ccc(N5CCCS5(=O)=O)n4)cc(C)nc32)c(C)c1`, in series [1], the pIC50 is 5.49.

With `COc1ccc(N2CCc3c(-n4ccc(-n5cc[nH]c5=O)n4)cc(C)nc32)c(C)c1`, the pIC50 in series [1] was 6.92.

With `Cc1cc(-n2ccc(N3CCNC3=O)n2)c2c(n1)N(c1ccc(Cl)cc1Cl)CC2`, the pIC50 in series [1] is 6.80.

The pIC50 is the negative decadic logarithm of the IC50, by convention in mol/L. The term half-life denotes the time in which the quantity being followed falls by half. Higher therefore signals slow loss. What is called bioavailability is the share of a dose that reaches the circulation, judged against a reference dose that is usually intravenous. The low end stands for poor availability, the high end for good availability. For orientation: Kp means tissue or fluid exposure divided by exposure in the circulation.
